This is a sample that favours compounds with a hit; in the whole collection about 2.7% have one here.
S100A4 MyoIIA – inhibitors of S100A4-myosin IIA peptide binding, primary screen, biochemical, fluorescence polarization, TAMRA-MyoIIA peptide | 360,000 compounds, 0.14% hits | AID 652163, 2013 | Protein S100-A4 (Homo sapiens), P26447 | inhibition, % at 10.7 µM;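 active means mean inhibition of at least 70% across replicates, with every replicate also reaching that level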
Target sequence (P26447 whole entry, looked up): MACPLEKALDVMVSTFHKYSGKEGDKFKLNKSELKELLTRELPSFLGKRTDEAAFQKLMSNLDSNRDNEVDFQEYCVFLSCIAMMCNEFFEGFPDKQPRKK
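Material: S100A4 monomer (human). Medium: Calcium-containing HEPES buffer, pH 7.2. Probe or stimulus: labelled myosin peptide probe, 5 nM. Compound dosing: one concentration per compound. Timing: polarization read 5 min after assay mix addition, stable 5–60 min. Benchmarks: DMSO as neutral control, TFP as positive control.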
SIRT5 block – SIRT5 desuccinylase inhibitors, primary screen, biochemical, fluorescence imaging, single point, set 5. NAD-dependent protein deacylase sirtuin-5, mitochondrial (Homo sapiens), Q9NXA8. Purified SirT5, succinyl-peptide AMC, trypsin-coupled fluorescence. inhibition, % at 15 µM. 330,000 compounds, 1.1% hits. AID 652115, 2013; in the data active means inhibition above about 15%
Target sequence (Q9NXA8 whole entry, looked up): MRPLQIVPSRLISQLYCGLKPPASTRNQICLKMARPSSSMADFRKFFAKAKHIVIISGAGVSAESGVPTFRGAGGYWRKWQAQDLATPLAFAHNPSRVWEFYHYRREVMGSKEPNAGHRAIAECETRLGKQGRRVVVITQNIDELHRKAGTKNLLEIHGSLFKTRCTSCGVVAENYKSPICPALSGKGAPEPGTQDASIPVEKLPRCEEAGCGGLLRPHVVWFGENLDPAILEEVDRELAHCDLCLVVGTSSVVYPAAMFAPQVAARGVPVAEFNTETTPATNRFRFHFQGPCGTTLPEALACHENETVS
DENV2 CPE rescue – inhibitors of DENV2 cytopathic effect, primary screen, cell-based, plate reader, single concentration. DENV2-infected cells, cytopathic effect rescue. CPE inhibition, % at 9.99 µM. 350,000 compounds, 1.7% hits. AID 651640, 2012; in the data active means CPE inhibition above about 20%, passing the limit was not always enough; tested in BHK-21 cells
MLL AF4-AF9 inh – inhibitors of AF4 peptide binding to AF9, primary screen, biochemical, AlphaScreen, biotin-AF4 peptide, FLAG-AF9, single point | Protein AF-9 (Homo sapiens), P42568 | inhibition, % at 10 µM | 350,000 compounds, 0.47% hits | AID 651704, 2012;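 active means every replicate reaching a set inhibition limit, whatever the replicate mean, cut at about 25% in these data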
CaV13 FRET inh – Primary screen for inhibitors of IQ motif and Ca2+-dependent inactivation inhibitor domain binding in CACNA1D, Förster resonance energy transfer in living cells, …. HEK cells, CFP/YFP FRET ICDI-IQ, plate reader, 10 min; percent FRET-ratio fall versus neutral wells. inhibition, % at 12.3 µM. 340,000 compounds, 0.098% hits. AID 743397;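 active means mean replicate inhibition of at least 30% and at least 1% of replicates passing that level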
AlphaScreen intf – AlphaScreen signal interference counter-screen, dose response, artefact control, biochemical, cherry-picked samples, luminescence. shares compounds with MLL AF4-AF9 inh. 530 compounds, 45% hits. AC50, µM (series often up to 12 µM); cut-off not given, nearly all actives have AC50 up to about 14 µM
Numbers stand for hits; i = inactive; nt = no result shown.

SMILES	S100A4 MyoIIA	SIRT5 block	DENV2 CPE rescue	MLL AF4-AF9 inh	CaV13 FRET inh	others
COc1ccc(NC(=O)c2ccc(-c3ccc(-c4noc(C)n4)cc3C)cc2)cc1N1CCN(C)CC1	i	i	i	38.3	i	AlphaScreen intf=12µM
C(=N\Nc1nc(-c2ccccc2)cs1)/c1ccco1	nt	nt	nt	nt	i
Cc1noc(C)c1NC(=O)Nc1ccc2c(c1)C(=O)N([C@H](C)CO)C[C@@H](C)[C@@H](CN(C)Cc1ccc(Cl)c(Cl)c1)O2	i	i	i	i	nt
O=C(CN1CCOCC1)N1CCCCN2[C@H](C1)[C@@H](c1ccc(C#Cc3ccccc3F)cc1)[C@@H]2CO	i	i	i	i	nt
Cc1noc(C)c1S(=O)(=O)Nc1ccc2c(c1)C(=O)N([C@@H](C)CO)C[C@@H](C)[C@@H](CN(C)S(=O)(=O)c1cn(C)cn1)OCCCC[C@H](C)O2	i	i	i	i	nt
CC(C)=CCc1cc(-c2oc3cc(O)cc(O)c3c(=O)c2O)ccc1O	i	i	i	35.1	nt	AlphaScreen intf=i
CC(C)C#Cc1cnc2c(c1)C(=O)N([C@H](C)CO)C[C@H](C)[C@H](CN(C)C(=O)c1cccc(F)c1)O2	i	i	i	i	nt
Cc1ccc(N2NC(=O)/C(=C/c3ccc(-c4ccc(Cl)c(C(=O)O)c4)o3)C2=O)cc1C	i	i	i	i	i
C[C@H](CO)N1C[C@H](C)[C@@H](CN(C)Cc2ccc(Cl)c(Cl)c2)OCCCC[C@H](C)Oc2ccc(NC(=O)NC3CCCCC3)cc2C1=O	i	i	i	i	nt
COc1cc2c(cc1OC)C(c1ccc(Cl)cc1)CC(=O)N2 (configuration not stated)	i	17.2	i	i	i
CCCCOc1ccc2c(c1)C(=O)c1cc(O)ccc1-2	i	i	i	33.2	i	AlphaScreen intf=i
O=C(NCCCN1CCCC1=O)C1CCN(S(=O)(=O)c2cccc(C(F)(F)F)c2)CC1	i	i	i	27.1	nt	AlphaScreen intf=i
C/C=C/c1ccc([C@@H]2[C@H](CO)N(Cc3cncnc3)C23CN(C(=O)CC2CC2)C3)cc1	i	i	i	i	nt
CCO/C=C1/C(=O)N(c2ccccc2OC)C(=O)c2ccccc21	i	i	i	i	i
Cc1cc(C)cc(OCC(O)CN2CCC(CN3C(=O)c4cccc5cccc(c45)C3=O)CC2)c1 (configuration not stated)	i	i	i	29.7	i	AlphaScreen intf=i
COc1ccc(NC(=O)Nc2cccc3c2O[C@@H](CN(C)Cc2ccc(Oc4ccccc4)cc2)[C@@H](C)CN([C@H](C)CO)C3=O)cc1	i	i	i	i	nt
CN(C)C1CN(Cc2cn(Cc3ccc(F)cc3)nn2)S(=O)(=O)C1 (configuration not stated)	i	i	i	i	i
CS(=O)(=O)Nc1ccccc1C(=O)NCc1ccccc1Cl	i	i	i	i	i
CCN(CC)c1ccc(C(=C2C=CC(=[N+](CC)CC)C=C2)c2ccc(S(=O)(=O)O)cc2S(=O)(=O)[O-])cc1	i	i	i	59.6	i	AlphaScreen intf=7.89µM
CCCCCN=C(N)N/N=C/c1c[nH]c2ccc(OC)cc12	i	i	i	35.0	i	AlphaScreen intf=i
COc1ccc(S(=O)(=O)N(C)C[C@@H]2OCCCC[C@H](C)Oc3ccc(NC(=O)NC4CCCCC4)cc3C(=O)N([C@@H](C)CO)C[C@@H]2C)cc1	i	i	i	i	nt
C[C@H]1CN([C@@H](C)CO)C(=O)Cc2cc(NC(=O)Cn3cnnn3)ccc2O[C@@H]1CN(C)C(=O)Nc1ccc(C(F)(F)F)cc1	i	i	i	i	nt
CN1C(=O)c2cc(NC(=O)c3ccc(F)c(F)c3)ccc2OC[C@@H]2O[C@H](CC(=O)N[C@@H]3CCN(Cc4ccccc4)C3)CC[C@H]21	i	i	i	i	nt
Cc1c(C(=O)Nc2ccccc2F)sc2ncn(CC(=O)N3CCOCC3)c(=O)c12	i	i	52.1	i	i
